{"data": "Measurements pooled from the literature", "CA9": "Carbonic anhydrase 9 (CA9, Homo sapiens, UniProt Q16790)", "Melanocortin receptor 5": "Melanocortin receptor 5 (Mus musculus, UniProt P41149)", "Adora1": "Adenosine receptor A1 (Adora1, Rattus norvegicus, UniProt P25099)", "gyrB": "DNA gyrase subunit B (gyrB, Escherichia coli, UniProt P0AES6)", "PKN1": "Serine/threonine-protein kinase N1 (PKN1, Homo sapiens, UniProt Q16512)", "note": "Lines come from different studies, so protocols differ."}
{"Compound": "Cc1cc(C(=O)Nc2ccccc2C(=O)NCc2cn(C)nn2)c(C)n1Cc1ccc(S(N)(=O)=O)cc1", "target": "CA9", "observed": "enzyme activity", "mode": "inhibitor", "quantity": "IC50", "result": "38.9 nM"}
{"Compound": "N=C(N)NCCC[C@H](NC(=O)[C@H](CC(=O)O)NC(=O)[C@H](Cc1c[nH]c2ccccc12)NC(=O)[C@H](CCCNC(=N)N)NC(=O)[C@H](Cc1ccccc1)NC(=O)[C@H](Cc1c[nH]cn1)NC(=O)CN)C(=O)N[C@@H](Cc1ccccc1)C(=O)NCC(=O)O", "target": "Melanocortin receptor 5", "observed": "reporter gene", "mode": "agonist", "quantity": "EC50", "result": "290 nM"}
{"Compound": "CC(C)N1CCCn2c1nc1c2c(=O)n(C)c(=O)n1C", "target": "Adora1", "observed": "ligand displacement", "technique": "radioligand", "notes": "cell membranes", "quantity": "Ki", "result": "> 25000 nM"}
{"Compound": "N=C(N)NCCC[C@H](NC(=O)[C@H](CC(=O)O)NC(=O)[C@H](Cc1c[nH]c2ccccc12)NC(=O)[C@@H](N)CCCNC(=N)N)C(=O)N[C@@H](Cc1ccccc1)C(=O)NCC(=O)O", "target": "Melanocortin receptor 5", "observed": "reporter gene", "mode": "agonist", "quantity": "EC50", "result": "> 100000 nM"}
{"Compound": "Cc1cc(C(=O)Nc2ccc(-c3cn(C)nn3)cc2)c(C)n1Cc1ccc(S(N)(=O)=O)cc1", "target": "CA9", "observed": "enzyme activity", "mode": "inhibitor", "quantity": "IC50", "result": "18.2 nM"}
{"Compound": "O=C(O)c1cccc(CCNC(=O)c2cc3ccccc3[nH]c2=O)c1", "target": "gyrB", "observed": "binding", "technique": "ITC", "quantity": "Kd", "result": "1400 nM"}
{"Compound": "NS(=O)(=O)c1ccc(NC(=O)COC(=O)c2ccccc2Nc2cccc(C(F)(F)F)c2)cc1", "target": "CA9", "observed": "enzyme activity", "mode": "inhibitor", "quantity": "IC50", "result": "87 nM"}
{"Compound": "CNc1cccc2cc(C(=O)NCc3cccc(C(=O)O)c3)c(=O)[nH]c12", "target": "gyrB", "observed": "binding", "technique": "ITC", "quantity": "Kd", "result": "390 nM"}
{"Compound": "CO[C@@]1(NC(=O)C2SC(=C(C(N)=O)C(=O)O)S2)C(=O)N2C(C(=O)O)=C(CSc3nnnn3C)CS[C@@H]21 (stereo partly drawn)", "target": "Phosphatidylethanolamine-binding protein 1 (Homo sapiens, UniProt P30086)", "observed": "binding", "quantity": "Kd", "result": "35800 nM"}
{"Compound": "NS(=O)(=O)c1cc(C(=O)Nc2ccc(NC(=O)CCN3CCCCC3)cc2)ccc1Cl", "target": "CA9", "observed": "enzyme activity", "mode": "inhibitor", "quantity": "IC50", "result": "160 nM"}
{"Compound": "N=C(N)NCCC[C@H](NC(=O)[C@@H](N)CC(=O)O)C(=O)N[C@@H](Cc1ccccc1)C(=O)O", "target": "Melanocortin receptor 5", "observed": "reporter gene", "mode": "agonist", "quantity": "EC50", "result": "> 100000 nM"}
{"Compound": "Cn1cc(-c2ccc(N3CCN(C(=O)c4ccc(S(N)(=O)=O)c(Br)c4)CC3)c3cc[nH]c23)nn1", "target": "CA9", "observed": "enzyme activity", "mode": "inhibitor", "quantity": "IC50", "result": "12.9 nM"}
{"Compound": "N=C(N)NCCC[C@H](NC(=O)[C@H](CC(=O)O)NC(=O)[C@H](Cc1c[nH]c2ccccc12)NC(=O)[C@H](CCCNC(=N)N)NC(=O)[C@H](Cc1ccccc1)NC(=O)[C@@H](N)Cc1c[nH]cn1)C(=O)N[C@@H](Cc1ccccc1)C(=O)O", "target": "Melanocortin receptor 5", "observed": "reporter gene", "mode": "agonist", "quantity": "EC50", "result": "1870 nM"}
{"Compound": "NS(=O)(=O)c1ccc(O)c(C(=O)N(Cc2ccc(O)cc2)Cc2ccco2)c1", "target": "CA9", "observed": "enzyme activity", "mode": "inhibitor", "quantity": "IC50", "result": "152 nM"}
{"Compound": "CCCCCC(C)N1CCCn2c1nc1c2c(=O)n(C)c(=O)n1C (stereo not drawn)", "target": "Adora1", "observed": "ligand displacement", "technique": "radioligand", "notes": "cell membranes", "quantity": "Ki", "result": "> 25000 nM"}
{"Compound": "N=C(N)NCCC[C@H](NC(=O)[C@H](CC(=O)O)NC(=O)[C@H](Cc1c[nH]c2ccccc12)NC(=O)[C@H](CCCNC(=N)N)NC(=O)[C@@H](N)Cc1ccccc1)C(=O)N[C@@H](Cc1ccccc1)C(=O)O", "target": "Melanocortin receptor 5", "observed": "reporter gene", "mode": "agonist", "quantity": "EC50", "result": "6730 nM"}
{"Compound": "CC(C)NC[C@@H](C(=O)N1CCN(c2ncnc3c2[C@H](C)C[C@H]3O)CC1)c1ccc(Cl)cc1", "target": "PKN1", "observed": "enzyme activity", "mode": "inhibitor", "quantity": "IC50", "result": "30 nM"}
{"Compound": "CCCCN1CCCn2c1nc1c2c(=O)n(CCC)c(=O)n1CCC", "target": "Adora1", "observed": "ligand displacement", "technique": "radioligand", "notes": "cell membranes", "quantity": "Ki", "result": "280 nM"}
{"Compound": "CNC(=O)c1ccc2oc(C(=O)NC3CCCN(CC(=O)Nc4ccc(S(N)(=O)=O)cc4)C3)cc2c1 (stereo not drawn)", "target": "CA9", "observed": "enzyme activity", "mode": "inhibitor", "quantity": "IC50", "result": "95.5 nM"}
{"Compound": "CNc1cccc2cc(C(=O)Nc3cccc(CC(=O)O)c3)c(=O)[nH]c12", "target": "gyrB", "observed": "binding", "technique": "ITC", "quantity": "Kd", "result": "37 nM"}
{"Compound": "Cc1cc(Nc2nc(N[C@@H](C)c3ccc(F)cc3)c(C#N)cc2F)n[nH]1", "target": "PKN1", "observed": "enzyme activity", "mode": "inhibitor", "quantity": "IC50", "result": "213 nM"}
{"Compound": "O=C(Nc1ccc(N2C(=O)c3ccccc3C2=O)c(Cl)c1)c1ncccc1Cl", "target": "Metabotropic glutamate receptor 4 (GRM4, Homo sapiens, UniProt Q14833)", "observed": "calcium signal", "mode": "agonist", "quantity": "EC50", "result": "> 10000 nM"}
{"Compound": "CSCC[C@H](NC(=O)[C@@H](NC(=O)[C@@H](N)Cc1ccc(O)cc1)C(C)C)C(=O)NCC(=O)N[C@@H](Cc1c[nH]cn1)C(=O)N[C@@H](Cc1ccccc1)C(=O)N[C@@H](CCCNC(=N)N)C(=O)N[C@@H](Cc1c[nH]c2ccccc12)C(=O)N[C@@H](CC(=O)O)C(=O)O", "target": "Melanocortin receptor 5", "observed": "reporter gene", "mode": "agonist", "quantity": "EC50", "result": "73 nM"}
{"Compound": "CC(OC(=O)c1ccc(Cl)c(S(N)(=O)=O)c1)C(=O)NCCc1c[nH]c2ccccc12 (stereo not drawn)", "target": "CA9", "observed": "enzyme activity", "mode": "inhibitor", "quantity": "IC50", "result": "293 nM"}
{"Compound": "CC(C)CCCC(C)N1CCCn2c1nc1c2c(=O)n(C)c(=O)n1C (stereo not drawn)", "target": "Adora1", "observed": "ligand displacement", "technique": "radioligand", "notes": "cell membranes", "quantity": "Ki", "result": "7690 nM"}
{"Compound": "N=C(N)NCCC[C@H](NC(=O)[C@H](Cc1ccccc1)NC(=O)[C@@H](N)Cc1cnc[nH]1)C(=O)N[C@@H](Cc1c[nH]c2ccccc12)C(=O)O", "target": "Melanocortin receptor 5", "observed": "reporter gene", "mode": "agonist", "quantity": "EC50", "result": "10100 nM"}
{"Compound": "O=C(O)c1ccc(NC(=O)c2cc3ccccc3[nH]c2=O)cc1", "target": "gyrB", "observed": "binding", "technique": "ITC", "quantity": "Kd", "result": "730 nM"}
